# Measurements: the array DNA melting data of Ke et al. (doi:10.1101/2024.01.08.574731)
# Assays:
# [1] = melting temperature; fluorescence melt of hairpins on a sequencing array, two-state fit, raised by 9.35 °C to match UV melts; conditions: sodium 0.088 M
# In short: (§1)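 Cy3 fluorescence of library hairpins on a sequenced MiSeq flow cell, with annealed Cy3 and quencher oligos, was imaged in 50 mM Na-HEPES pH 8.0, 25 mM NaCl in 2.5 °C steps up to 60 °C. Signals were normalised to pre-quench Cy3 and to control variants. Melting temperature and folding enthalpy came from bootstrapped two-state fits, inverse-variance combined over four replicates. Fitted temperatures were raised by 9.35 °C to match UV melts.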
# [2] = folding enthalpy; higher = less favourable; fluorescence melt of hairpins on a sequencing array, two-state fit; conditions: sodium 0.088 M
# In short: as §1
sequence,measurement,setting,value
GTTCGCGAAAGCGCGAAC ((((((....)))..))),Tm,[1],65 °C
same,folding enthalpy,[2],-27.4 kcal/mol
GTTCGCGAAAGCGGGAAC ((((((....)))..))),Tm,[1],40.7 °C
same,folding enthalpy,[2],-11.8 kcal/mol
GTTCGCGGAAACGTGAAC ((((.((....)).)))),Tm,[1],56.8 °C
same,folding enthalpy,[2],-37.7 kcal/mol
GTTCGCGGAAACGTGGAC ((.(.((....)).).)),Tm,[1],44.8 °C
same,folding enthalpy,[2],-26.9 kcal/mol
GTTCGGGGAAACCCGGAC ((.((((....)))).)),Tm,[1],54.9 °C
same,folding enthalpy,[2],-42.2 kcal/mol
GTTCGTGGAAACACAAAC (((.(((....))).))),Tm,[1],34 °C
same,folding enthalpy,[2],-22.1 kcal/mol
GTTCTAGAAATAGAAC ((((((....)))))),Tm,[1],41.1 °C
same,folding enthalpy,[2],-28.4 kcal/mol
GTTCTAGGAAACCAGAAC (((((.(....).))))),Tm,[1],35.6 °C
same,folding enthalpy,[2],-26.6 kcal/mol
GTTCTCGAAAGAGAAAAC ((((((....)))..))),Tm,[1],32.6 °C
same,folding enthalpy,[2],-14 kcal/mol
GTTCTCGAAAGAGACAAC ((((((....)))..))),Tm,[1],30.6 °C
same,folding enthalpy,[2],-11.6 kcal/mol
GTTCTCGAAAGAGTAAAC ((((((....)))..))),Tm,[1],27.9 °C
same,folding enthalpy,[2],-12.5 kcal/mol
GTTCTCGGAAACGAGGAC ((.((((....)))).)),Tm,[1],52 °C
same,folding enthalpy,[2],-28.7 kcal/mol
GTTCTGACGAAAGTCAAC (((..(((....)))))),Tm,[1],25.2 °C
same,folding enthalpy,[2],-8.85 kcal/mol
GTTCTGCGAAAGCAAAC (((.(((....)))))),Tm,[1],36.9 °C
same,folding enthalpy,[2],-13.5 kcal/mol
GTTCTGGAAACAGAAC ((((((....)))))),Tm,[1],53.4 °C
same,folding enthalpy,[2],-37.2 kcal/mol
GTTCTGGGAAACTAGGAC ((.((.(....).)).)),Tm,[1],28.8 °C
same,folding enthalpy,[2],-9.14 kcal/mol
GTTCTGTCGAAAGACAAC (((..(((....)))))),Tm,[1],23.8 °C
same,folding enthalpy,[2],-9.57 kcal/mol
GTTCTTCGAAAGAACAAC (((.(((....))).))),Tm,[1],32 °C
same,folding enthalpy,[2],-14.9 kcal/mol
GTTCTTGGAAACAAGAAC (((((((....))))))),Tm,[1],55.5 °C
same,folding enthalpy,[2],-41.7 kcal/mol
GTTGAAGAAATTCAAC ((((((....)))))),Tm,[1],45.8 °C
same,folding enthalpy,[2],-27.1 kcal/mol
GTTGAAGGAAACCTCAAC (((((.(....).))))),Tm,[1],36 °C
same,folding enthalpy,[2],-31 kcal/mol
GTTGACCCGAAAGGGAAC (((..(((....)))))),Tm,[1],37.8 °C
same,folding enthalpy,[2],-14.3 kcal/mol
GTTGACCGAAAGGTAAAC (((.(((....))).))),Tm,[1],48.7 °C
same,folding enthalpy,[2],-30.7 kcal/mol
GTTGACCGAAAGGTTAAC (((.(((....))).))),Tm,[1],53.1 °C
same,folding enthalpy,[2],-33.7 kcal/mol
GTTGACGAAAGTCCAAAC ((((((....)))..))),Tm,[1],24.3 °C
same,folding enthalpy,[2],-9.18 kcal/mol
GTTGAGCGAAAGCTGAAC (((.(((....))).))),Tm,[1],46.2 °C
same,folding enthalpy,[2],-23.9 kcal/mol
GTTGAGCGAAAGCTTAAC (((.(((....))).))),Tm,[1],52.4 °C
same,folding enthalpy,[2],-26.4 kcal/mol
GTTGAGGAAACTCAAC ((((((....)))))),Tm,[1],53.4 °C
same,folding enthalpy,[2],-32.2 kcal/mol
GTTGAGGCGAAAGCCAAC (((..(((....)))))),Tm,[1],40.7 °C
same,folding enthalpy,[2],-14.6 kcal/mol
GTTGAGGGAAACCTCGAC ((.((((....)))).)),Tm,[1],49.8 °C
same,folding enthalpy,[2],-29.5 kcal/mol
GTTGATACGAAAGTAAAC (((..(((....)))))),Tm,[1],25.8 °C
same,folding enthalpy,[2],-8.92 kcal/mol
GTTGATCGAAAGATAAAC (((.(((....))).))),Tm,[1],40 °C
same,folding enthalpy,[2],-25.1 kcal/mol
GTTGATGGAAACATTGAC ((..(((....)))..)),Tm,[1],29.5 °C
same,folding enthalpy,[2],-13.7 kcal/mol
GTTGATGGAAACGTCAAC (((((.(....).))))),Tm,[1],47.1 °C
same,folding enthalpy,[2],-42.9 kcal/mol
GTTGCAGGAAACTGTAGC (.(.(((....))).).),Tm,[1],32.6 °C
same,folding enthalpy,[2],-19.9 kcal/mol
GTTGCCCCGAAAGGGAAC (((..(((....)))))),Tm,[1],39.2 °C
same,folding enthalpy,[2],-14.2 kcal/mol
GTTGCCCGAAAGGGAAC (((.(((....)))))),Tm,[1],47.6 °C
same,folding enthalpy,[2],-15.6 kcal/mol
GTTGCCCGAAAGGGGAAC (((.(((....))).))),Tm,[1],62.1 °C
same,folding enthalpy,[2],-34.2 kcal/mol
